According to ChEMBL document CHEMBL5058577, “EUbOPEN Chemogenomics Library 2 (Multiplex)” (2022):

Test system: U2OS
Experiment: Multiplex assay against U2OS
Format: toxicity, cell-based
Conditions: human
Procedure, shortened: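 Compound was added to live cells that had been stained at seeding with Hoechst33342, BioTracker Green Microtubule Cytoskeleton Dye, MitoTracker Red and Annexin V Alexa Fluor 680, and imaging followed on a CQ1 microscope at 37°C and 5% CO2. CellPathfinder machine-learning gating divided cells into Hoechst high-intensity objects or normal cells, normal cells into healthy, pyknosed or fragmented nuclei, and pyknosed cells into mitotic or apoptotic. Tubulin, mitochondrial-mass and membrane-permeability phenotypes are per cents of healthy-nucleus cells.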

[1] = 12 h, 1 µM, compound concentration 1 uM, replicate 1
[2] = 12 h, 1 µM, compound concentration 1 uM, replicate 2
[3] = 12 h, 10 µM, compound concentration 10 uM, replicate 1
[4] = 12 h, 10 µM, compound concentration 10 uM, replicate 2
[5] = 24 h, 1 µM, compound concentration 1 uM, replicate 1
[6] = 24 h, 1 µM, compound concentration 1 uM, replicate 2
[7] = 24 h, 10 µM, compound concentration 10 uM, replicate 1
[8] = 24 h, 10 µM, compound concentration 10 uM, replicate 2
[9] = 48 h, 1 µM, compound concentration 1 uM, replicate 1
[10] = 48 h, 1 µM, compound concentration 1 uM, replicate 2
[11] = 48 h, 10 µM, compound concentration 10 uM, replicate 1
[12] = 48 h, 10 µM, compound concentration 10 uM, replicate 2

## CN1CCN(c2cc(-c3ccccc3)nc(N)n2)CC1
[1]
  Population Apoptotic (%): 80%
  Population Fragmented Nuclei (%): 32%
  Population Healthy Nuclei (%): 61%
  Population Hoechst High Intensity Objects (%): 2%
  Population Membrane Permeable-Phenotype (%): 5%
  Population Mitochondria Different-Phenotype (%): 2%
  Population Mitotic Cells (%): 20%
  Population Normal (%): 97%
  Population Pyknosed Nuclei (%): 6%
  Population Tubulin-Different-Phenotype (%): 2%
  Total Cell Count: 235
[2]
  Population Apoptotic (%): 62%
  Population Fragmented Nuclei (%): 17%
  Population Healthy Nuclei (%): 76%
  Population Hoechst High Intensity Objects (%): 1%
  Population Membrane Permeable-Phenotype (%): 7%
  Population Mitochondria Different-Phenotype (%): 5%
  Population Mitotic Cells (%): 37%
  Population Normal (%): 98%
  Population Pyknosed Nuclei (%): 5%
  Population Tubulin-Different-Phenotype (%): 11%
  Total Cell Count: 141
[3]
  Population Apoptotic (%): 86%
  Population Fragmented Nuclei (%): 30%
  Population Healthy Nuclei (%): 63%
  Population Hoechst High Intensity Objects (%): 0%
  Population Membrane Permeable-Phenotype (%): 5%
  Population Mitochondria Different-Phenotype (%): 3%
  Population Mitotic Cells (%): 13%
  Population Normal (%): 99%
  Population Pyknosed Nuclei (%): 6%
  Population Tubulin-Different-Phenotype (%): 3%
  Total Cell Count: 252
[4]
  Population Apoptotic (%): 73%
  Population Fragmented Nuclei (%): 8%
  Population Healthy Nuclei (%): 80%
  Population Hoechst High Intensity Objects (%): 1%
  Population Membrane Permeable-Phenotype (%): 10%
  Population Mitotic Cells (%): 26%
  Population Normal (%): 98%
  Population Pyknosed Nuclei (%): 10%
  Population Tubulin-Different-Phenotype (%): 7%
  Total Cell Count: 139
[5]
  Population Apoptotic (%): 86%
  Population Fragmented Nuclei (%): 25%
  Population Healthy Nuclei (%): 65%
  Population Hoechst High Intensity Objects (%): 1%
  Population Membrane Permeable-Phenotype (%): 7%
  Population Mitochondria Different-Phenotype (%): 1%
  Population Mitotic Cells (%): 13%
  Population Normal (%): 98%
  Population Pyknosed Nuclei (%): 8%
  Population Tubulin-Different-Phenotype (%): 4%
  Total Cell Count: 278
[6]
  Population Apoptotic (%): 80%
  Population Fragmented Nuclei (%): 21%
  Population Healthy Nuclei (%): 73%
  Population Membrane Permeable-Phenotype (%): 6%
  Population Mitotic Cells (%): 20%
  Population Pyknosed Nuclei (%): 5%
  Population Tubulin-Different-Phenotype (%): 9%
  Total Cell Count: 177
[7]
  Population Apoptotic (%): 100%
  Population Fragmented Nuclei (%): 23%
  Population Healthy Nuclei (%): 69%
  Population Hoechst High Intensity Objects (%): 1%
  Population Membrane Permeable-Phenotype (%): 9%
  Population Mitochondria Different-Phenotype (%): 3%
  Population Mitotic Cells (%): 0%
  Population Normal (%): 98%
  Population Pyknosed Nuclei (%): 6%
  Population Tubulin-Different-Phenotype (%): 7%
  Total Cell Count: 287
[8]
  Population Apoptotic (%): 81%
  Population Fragmented Nuclei (%): 12%
  Population Healthy Nuclei (%): 80%
  Population Hoechst High Intensity Objects (%): 2%
  Population Membrane Permeable-Phenotype (%): 4%
  Population Mitochondria Different-Phenotype (%): 4%
  Population Mitotic Cells (%): 18%
  Population Normal (%): 97%
  Population Tubulin-Different-Phenotype (%): 2%
  Total Cell Count: 166
[9]
  Population Apoptotic (%): 83%
  Population Fragmented Nuclei (%): 21%
  Population Healthy Nuclei (%): 69%
  Population Hoechst High Intensity Objects (%): 2%
  Population Membrane Permeable-Phenotype (%): 5%
  Population Mitochondria Different-Phenotype (%): 1%
  Population Mitotic Cells (%): 16%
  Population Normal (%): 97%
  Population Pyknosed Nuclei (%): 9%
  Population Tubulin-Different-Phenotype (%): 2%
  Total Cell Count: 409
[10]
  Population Apoptotic (%): 69%
  Population Fragmented Nuclei (%): 19%
  Population Healthy Nuclei (%): 75%
  Population Hoechst High Intensity Objects (%): 3%
  Population Mitochondria Different-Phenotype (%): 2%
  Population Mitotic Cells (%): 30%
  Population Normal (%): 96%
  Population Pyknosed Nuclei (%): 5%
  Population Tubulin-Different-Phenotype (%): 7%
  Total Cell Count: 267
[11]
  Population Apoptotic (%): 100%
  Population Fragmented Nuclei (%): 19%
  Population Healthy Nuclei (%): 71%
  Population Hoechst High Intensity Objects (%): 1%
  Population Membrane Permeable-Phenotype (%): 5%
  Population Mitochondria Different-Phenotype (%): 3%
  Population Mitotic Cells (%): 0%
  Population Normal (%): 98%
  Population Pyknosed Nuclei (%): 8%
  Population Tubulin-Different-Phenotype (%): 6%
  Total Cell Count: 420
[12]
  Population Apoptotic (%): 88%
  Population Fragmented Nuclei (%): 11%
  Population Healthy Nuclei (%): 78%
  Population Membrane Permeable-Phenotype (%): 2%
  Population Mitotic Cells (%): 12%
  Population Pyknosed Nuclei (%): 10%
  Population Tubulin-Different-Phenotype (%): 1%
  Total Cell Count: 254
